According to ChEMBL document CHEMBL1125228, “A 3-D model for 5-HT1A-receptor agonists based on stereoselective methyl-substituted and conformationally restricted analogues of 8-hydroxy-2-(dipropylamino)tetralin” (J Med Chem, 1991):
Several values for one entry are separate records, joined by “and”; a condition that tells them apart may be missing. Identical values can stand only once.

What was measured:
[1] = target: Serotonin (5-HT) receptor (Rattus norvegicus) (UniProt P35563+P35365+P32305+P31388+Q9JJ16+P28564+P30994+Q62758+P08909+P14842+P30940+P35364+P19327+P28565); experiment: Dose corresponding to half-maximal decrease of 5-HTP formation in the limbic and striatal parts of rat brain; type: functional, tissue-based
[2] = target: T1, Dopamine receptor (Rattus norvegicus) (UniProt P25115+P19020+P30729+P18901+P61169); experiment: In vivo accumulation of DOPA in limbic of rat brain at a dose of 53 umol/kg.; type: functional, organism-based
Summary of the method: (§1)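 Rats, reserpine-pretreated (5 mg/kg, i.e. 9 μmol/kg sc, 6 h before) or nonpretreated, given test hydrochloride sc in the neck (injection volume 5 mL/kg). Decarboxylase inhibitor NSD 1015 (100 mg/kg ip or 60 mg/kg sc) given 30 min later; decapitation after another 30 min. Brain dissected on ice into striatum, limbic system, hemispheres, brain stem. Homogenized in 0.1 M perchloric acid with α-methyl-DOPA internal standard; DOPA measured by ion-pair reversed-phase HPLC with electrochemical detection.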

[3] = target: T1, Dopamine receptor (Rattus norvegicus); experiment: In vivo accumulation of DOPA in hemisphere of rat brain at a dose of 53 umol/kg.; type: functional, organism-based; summary of the method: as §1
[4] = tested on: Rattus norvegicus; experiment: In vivo accumulation of 5-HT in striatum of rat brain at a dose of 63 umol/kg.; type: functional
Summary of the method: (§2)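 Hydrochlorides given sc in the neck (5 mL/kg) to rats, either untreated or reserpine-pretreated (5 mg/kg sc, 6 h before). Decarboxylase inhibitor NSD 1015 (100 mg/kg ip or 60 mg/kg sc) given 30 min later; rats decapitated after another 30 min. Striatum, limbic system, hemispheres and brain stem dissected on ice and homogenized in 0.1 M perchloric acid with α-methyl-DOPA internal standard. DOPA, DA, 5-HTP and 5-HT measured by ion-pair reversed-phase HPLC with electrochemical detection.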

[5] = tested on: Rattus norvegicus; experiment: In vivo accumulation of 5-HTP in brain stem of rat brain at a dose of 63 umol/kg.; type: functional; summary of the method: as §2
[6] = tested on: Rattus norvegicus; experiment: In vivo accumulation of DOPA in brain stem of rat brain at a dose of 63 umol/kg.; type: functional; summary of the method: as §2
[7] = target: T1, Dopamine receptor (Rattus norvegicus); experiment: In vivo accumulation of DOPA in limbic of rat brain at a dose of 63 umol/kg.; type: functional, organism-based; summary of the method: as §1
[8] = tested on: Rattus norvegicus; experiment: In vivo accumulation of 5-HTP in hemisphere of rat brain at a dose of 63 umol/kg.; type: functional; summary of the method: as §2
[9] = tested on: Rattus norvegicus; experiment: In vivo accumulation of DOPA in hemisphere of rat brain at a dose of 63 umol/kg.; type: functional; summary of the method: as §1
[10] = tested on: Rattus norvegicus; experiment: In vivo accumulation of DA in striatum of rat brain at a dose of 63 umol/kg.; type: functional; summary of the method: as §2
[11] = tested on: Rattus norvegicus; experiment: In vivo accumulation of DOPA in striatum of rat brain at a dose of 63 umol/kg.; type: functional; summary of the method: as §1
[12] = tested on: Rattus norvegicus; experiment: In vivo accumulation of 5-HTP in limbic of rat brain at a dose of 63 umol/kg.; type: functional; summary of the method: as §2
[13] = tested on: Rattus norvegicus; experiment: In vivo accumulation of 5-HTP in striatum of rat brain at a dose of 63 umol/kg.; type: functional; summary of the method: as §2
[14] = tested on: Rattus norvegicus; experiment: In vivo accumulation of 5-HT in limbic of rat brain at a dose of 63 umol/kg.; type: functional; summary of the method: as §2
[15] = target: T2, 5-hydroxytryptamine receptor 1A (Rattus norvegicus, UniProt P19327); experiment: Binding affinity at 5-hydroxytryptamine 1A receptor by the displacement of [3H]8-OH-DPAT in rat brain.; type: tissue-based
T2 sequence (P19327 whole entry): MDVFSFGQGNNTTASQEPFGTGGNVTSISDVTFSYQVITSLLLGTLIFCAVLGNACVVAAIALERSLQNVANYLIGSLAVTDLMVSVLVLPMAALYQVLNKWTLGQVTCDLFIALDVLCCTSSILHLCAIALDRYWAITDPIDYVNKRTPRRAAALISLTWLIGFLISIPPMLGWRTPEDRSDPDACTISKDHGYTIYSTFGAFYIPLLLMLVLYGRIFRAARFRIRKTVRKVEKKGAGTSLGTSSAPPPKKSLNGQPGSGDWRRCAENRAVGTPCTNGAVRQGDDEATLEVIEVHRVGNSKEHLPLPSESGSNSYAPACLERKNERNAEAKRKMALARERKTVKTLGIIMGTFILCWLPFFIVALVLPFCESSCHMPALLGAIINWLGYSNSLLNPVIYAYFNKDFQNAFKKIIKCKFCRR
Summary of the method: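 Rat brain membranes washed in 50 mM Tris-HCl pH 7.4, with a 37 °C 10 min incubation to remove endogenous 5-HT, used at 10 mg wet tissue/mL. Incubated 15 min at 37 °C with 1 nM [3H]-8-OH-DPAT, 3 mM CaCl2 and pargyline. Filtered and counted; 10 µM 5-HT defined nonspecific binding. IC50 from four-parameter logistic fit, converted to Ki by Cheng-Prusoff; mean ± SEM of N experiments.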

[16] = tested on: Rattus norvegicus; experiment: In vivo accumulation of DOPA in brain stem of rat brain at a dose of 53 umol/kg.; type: functional; summary of the method: as §2
[17] = tested on: Rattus norvegicus; experiment: In vivo accumulation of 5-HT in striatum of rat brain at a dose of 53 umol/kg.; type: functional; summary of the method: as §2
[18] = tested on: Rattus norvegicus; experiment: In vivo accumulation of 5-HTP in striatum of rat brain at a dose of 53 umol/kg.; type: functional; summary of the method: as §2
[19] = tested on: Rattus norvegicus; experiment: In vivo accumulation of 5-HTP in hemisphere of rat brain at a dose of 53 umol/kg.; type: functional; summary of the method: as §2
[20] = tested on: Rattus norvegicus; experiment: In vivo accumulation of 5-HTP in brain stem of rat brain at a dose of 53 umol/kg.; type: functional; summary of the method: as §2
[21] = tested on: Rattus norvegicus; experiment: In vivo accumulation of DA in striatum of rat brain at a dose of 53 umol/kg.; type: functional; summary of the method: as §2
[22] = tested on: Rattus norvegicus; experiment: In vivo accumulation of 5-HTP in limbic of rat brain at a dose of 53 umol/kg.; type: functional; summary of the method: as §2
[23] = tested on: Rattus norvegicus; experiment: In vivo accumulation of 5-HT in limbic of rat brain at a dose of 53 umol/kg.; type: functional; summary of the method: as §2
[24] = tested on: Rattus norvegicus; experiment: In vivo accumulation of DOPA in striatum of rat brain at a dose of 53 umol/kg.; type: functional; summary of the method: as §1

Question: For `CCCN1CCC[C@H]2Cc3cccc(O)c3C[C@@H]21` [listing 1 of 2 here], which ED50 [1] is on record?
Answer: > 0.05 mg/kg

Question: And the Control [2]?
Answer: 91.4% and 87.5%

Question: And the Control [3]?
Answer: 98.8%

Question: With `Oc1cccc2c1C[C@@H]1NCCC[C@H]1C2` as the molecule, how does the Control [4] read?
Answer: 116%

Question: And the Control [5]?
Answer: 115.8%

Question: And the Control [6]?
Answer: 90.3%

Question: What about the Control [7] of the same molecule?
Answer: 85.7% and 95.5%

Question: What about the Control [8] of the same molecule?
Answer: 107.8%

Question: And the Control [9]?
Answer: 85.2%

Question: What about the Control [10] of the same molecule?
Answer: 97.4%

Question: What about the Control [11] of the same molecule?
Answer: 85.3%

Question: What about the Control [12] of the same molecule?
Answer: 104.6%

Question: And the Control [13]?
Answer: 116.8%

Question: What about the Control [14] of the same molecule?
Answer: 109.6%

Question: With `CCCN1CCC[C@H]2Cc3cccc(O)c3C[C@H]21` as the molecule, how does the Ki [15] read?
Answer: 151 nM

Question: `CCCN1CCC[C@@H]2Cc3cccc(O)c3C[C@@H]21` [listing 1 of 2 here] was tested. Which Control [16] did it give?
Answer: 82.3%

Question: And the Control [17]?
Answer: 118.7%

Question: What about the Control [18] of the same molecule?
Answer: 76.1%

Question: What about the Control [19] of the same molecule?
Answer: 77.9%

Question: What about the Control [20] of the same molecule?
Answer: 87.6%

Question: And the Control [21]?
Answer: 105.3%

Question: And the Control [22]?
Answer: 80.6%

Question: What about the Control [23] of the same molecule?
Answer: 107.5%

Question: What about the Control [24] of the same molecule?
Answer: 68.3%

Question: How did the ED50 [1] turn out when `CCCN(CCC)[C@@H]1C[C@@H]1c1cccc(O)c1` was run?
Answer: > 0.05 mg/kg

Question: Which ED50 [1] does the source give for `CCCN(CCC)[C@H]1Cc2c(O)cccc2C[C@H]1C` [listing 1 of 2 here] here?
Answer: > 0.05 mg/kg

Question: How did the ED50 [1] turn out when `CCCN(CCC)[C@@H]1C[C@@H]1c1ccccc1O` was run?
Answer: 0.04 mg/kg

Question: How did the Ki [15] turn out when `CCCN(CCC)[C@@H]1CCc2cccc(O)c2[C@H]1C` (racemic) was run?
Answer: 1040 nM

Question: What about the ED50 [1] of the same molecule?
Answer: > 0.05 mg/kg

Question: With `CCCN1CCC[C@H]2Cc3cccc(O)c3C[C@@H]21` [listing 2 of 2 here] as the molecule, how does the Control [16] read?
Answer: 117.7%

Question: And the Control [17]?
Answer: 116.9%

Question: What about the Control [18] of the same molecule?
Answer: 124.8%

Question: And the Control [19]?
Answer: 113%

Question: And the Control [20]?
Answer: 112.4%

Question: What about the Control [21] of the same molecule?
Answer: 95.4%

Question: And the Control [22]?
Answer: 102.3%

Question: And the Control [23]?
Answer: 95.1%

Question: What about the Control [24] of the same molecule?
Answer: 91.4%

Question: Which results are given for `CCCN1CCC[C@H]2c3c(O)cccc3CC[C@@H]21`?
Answer: ED50 [1]: 0.0005 mg/kg; Control [3]: 140%

Question: How did the Control [4] turn out when `Oc1cccc2c1C[C@@H]1NCCC[C@@H]1C2` was run?
Answer: 105%

Question: What about the Control [5] of the same molecule?
Answer: 101.7%

Question: And the Control [6]?
Answer: 97.7%

Question: What about the Control [7] of the same molecule?
Answer: 75.3% and 73.5%

Question: What about the Control [8] of the same molecule?
Answer: 59.7%

Question: What about the Control [9] of the same molecule?
Answer: 70.4%

Question: What about the Control [10] of the same molecule?
Answer: 92.6%

Question: What about the Control [11] of the same molecule?
Answer: 88%

Question: What about the Control [12] of the same molecule?
Answer: 88.6%

Question: And the Control [13]?
Answer: 102.7%

Question: What about the Control [14] of the same molecule?
Answer: 92.5%

Question: Which results are given for `CCCN1CCC[C@@H]2Cc3cccc(O)c3C[C@@H]21` [listing 2 of 2 here]?
Answer: ED50 [1]: > 0.05 mg/kg; Control [3]: 63%

Question: How did the Ki [15] turn out when `CCCN(CCC)[C@H]1Cc2c(O)cccc2C[C@H]1C` [listing 2 of 2 here] was run?
Answer: 2020 nM

Question: How did the Ki [15] turn out when `CCCN(CCC)[C@@H]1Cc2c(O)cccc2C[C@@H]1C` was run?
Answer: 394 nM

Question: What about the ED50 [1] of the same molecule?
Answer: 0.02 mg/kg

Question: For `CCCN(CCC)[C@H]1Cc2c(O)cccc2C[C@@H]1C`, which Ki [15] is on record?
Answer: 49.6 nM

Question: With `Oc1cccc2c1C[C@H]1NCCC[C@H]1C2` as the molecule, how does the Control [4] read?
Answer: 100.5%

Question: What about the Control [5] of the same molecule?
Answer: 106.8%

Question: And the Control [6]?
Answer: 94.9%

Question: What about the Control [7] of the same molecule?
Answer: 82.4% and 85.6%

Question: And the Control [8]?
Answer: 101.4%

Question: What about the Control [9] of the same molecule?
Answer: 64.2%

Question: And the Control [10]?
Answer: 92.4%

Question: What about the Control [11] of the same molecule?
Answer: 84%

Question: And the Control [12]?
Answer: 92%

Question: What about the Control [13] of the same molecule?
Answer: 108.8%

Question: What about the Control [14] of the same molecule?
Answer: 89.4%

Question: `CCCN(CCC)[C@H]1CCc2cccc(O)c2[C@H]1C` was tested. Which Ki [15] did it give?
Answer: 2920 nM

Question: And the ED50 [1]?
Answer: > 0.05 mg/kg

Question: With `CCCN1CCC[C@@H]2Cc3cccc(O)c3C[C@H]21` as the molecule, how does the ED50 [1] read?
Answer: > 0.05 mg/kg

Question: And the Control [3]?
Answer: 97.5%
